Laboratory results as given in ChEMBL document CHEMBL2331226, “Antiproliferative and antiplasmodial dimeric phloroglucinols from Mallotus oppositifolius from the Madagascar Dry Forest (1)” (J Nat Prod, 2013).
Activity calls are given as the source filed them. The rule behind the calls is not given here.

Experiments:
Plasmodium falciparum [1] = test: Gametocytocidal antimalarial activity against chloroquine-sensitive Plasmodium falciparum NF54 late gametocyte stage after 72 hrs by alamar blue assay; type: functional, organism-based; conditions: NF54, 72 h
How it was run: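 Stage V gametocytes came from NF54 cultures kept at 37 °C in 5% O2, 5% CO2 and […]. Asexual stages were cleared with 5% sorbitol for four days from day 9, and gametocytes were purified on day 13 over NycoPrep 1.077. 30,000–50,000 gametocytes per well were incubated with drug for 72 h in low O2. AlamarBlue was then added for 24 h (ex 540/em 585 nm). IC50 from dose-response fit; two independent determinations in duplicate, ± S.E.M.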

Plasmodium falciparum [2] = test: Antimalarial activity against chloroquine/mefloquine-resistant Plasmodium falciparum Dd2 intraerythrocytic stage after 72 hrs by SYBR green I dye based assay; type: functional, organism-based; conditions: for IC50: Plasmodium falciparum, Dd2, 72 h
Plasmodium falciparum [3] = test: Cytocidal antimalarial activity against drug-sensitive Plasmodium falciparum HB3 intraerythrocytic stage; type: functional; conditions: read-out: LD50 (the source's name)
How it was run: (§1)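 Killing of intraerythrocytic stages measured by a rapid cytocidal assay, per an earlier report. LD50 values are the mean of three replicate determinations ± S.E.M.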

A2780 = test: Cytotoxicity against human A2780 cells; type: functional, cell-based
Plasmodium falciparum [4] = test: Antimalarial activity against chloroquine-sensitive Plasmodium falciparum NF54 early gametocyte stage assessed as reduction in occurrence of asexual intraerythrocytic stages after 13 days at 0.76 uM by microscopy; type: functional, organism-based
How it was run: (§2)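 NF54 cultures at 0.75% parasitemia and 1% hematocrit were grown 13 days with or without drug in 24-well plates, humidified, at 37 °C under low oxygen. Plain or drug-supplemented medium was replaced on days 4, 6, 8 and 9-12. On day 13, asexual and sexual parasitaemia were counted on Giemsa-stained smears. Controls were untreated and 0.5% DMSO vehicle. Two independent experiments.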

Plasmodium falciparum [5] = test: Antimalarial activity against chloroquine-sensitive Plasmodium falciparum NF54 early gametocyte stage assessed as reduction in occurrence of gametocyte stages after 13 days at 0.76 uM by microscopy; type: functional; set-up: scale not given: the % may be the effect or the level left; how it was run: as §2
Plasmodium falciparum [6] = test: Cytocidal antimalarial activity against chloroquine/mefloquine-resistant Plasmodium falciparum Dd2 intraerythrocytic stage; type: functional; conditions: read-out: LD50 (the source's name); how it was run: as §1
Plasmodium falciparum [7] = test: Antimalarial activity against chloroquine-sensitive Plasmodium falciparum NF54 asexual stage after 72 hrs by alamar blue assay; type: functional, organism-based; conditions: NF54, 72 h
Plasmodium falciparum [8] = test: Antimalarial activity against chloroquine-sensitive Plasmodium falciparum NF54 early gametocyte stage assessed as reduction in occurrence of asexual intraerythrocytic stages after 13 days at 0.14 uM by microscopy; type: functional, organism-based; how it was run: as §2
Plasmodium falciparum [9] = test: Antimalarial activity against chloroquine-sensitive Plasmodium falciparum NF54 early gametocyte stage assessed as reduction in occurrence of gametocyte stages after 13 days at 0.14 uM by microscopy; type: functional, organism-based; how it was run: as §2

Compound | IC50 (Plasmodium falciparum [1]) [nM] | IC100 (Plasmodium falciparum [2]) [µM] | IC50 (Plasmodium falciparum [2]) [nM] | LC50 (Plasmodium falciparum [3]) [µM] | IC50 (A2780) [nM] | Activity (Plasmodium falciparum [4]) | Activity (Plasmodium falciparum [5]) [%] | LC50 (Plasmodium falciparum [6]) [µM] | IC50 (Plasmodium falciparum [7]) [nM] | Activity (Plasmodium falciparum [8]) | Activity (Plasmodium falciparum [9])
C[C@H]1[C@H](OC(=O)CCC(=O)O)O[C@@H]2O[C@@]3(C)CC[C@H]4[C@H](C)CC[C@@H]1[C@@]24OO3 [ARTESUNATE] | 2300 |  |  |  |  |  |  |  |  |  | 
COc1c(C)c(O)c(C(C)=O)c(O)c1Cc1c(O)c(C(C)=O)c(O)c(CC=C(C)C)c1OC [MALLOTOJAPONIN B] |  | 44 | 750 | 14.6 | 1100 | Active | 80 | 6.7 |  |  | 
COc1c(CC=C(C)C)c(O)c(C(C)=O)c(O)c1Cc1c(O)c(C(C)=O)c(O)c(CC=C(C)C)c1OC [MALLOTOJAPONIN C] | 3600 | 39 | 140 | 0.81 | 1300 |  |  | 0.8 | 70 | Active | Active
